# Apaf1 inhib: inhibitors of human Apaf-1 apoptosome; AID 489030; inhibition, % at 20 µM; O14727; 330,000 compounds, 0.71% hits; reconstituted apoptosome caspase-3 activity, DEVD-Rh110 fluorescence; active means inhibition of at least 40% at 20 µM;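 further: plate controls were DMSO wells for no effect and DEVD-CHO caspase inhibitor wells for full effect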
#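 System: Apoptosome proteins | Medium: Hepes pH 7.5 with detergent and BSA | Also added: Cytochrome c trigger plus (Z-DEVD)2-Rh110 caspase-3 substrate | Incubation: 30 min compound preincubation, 50 min activation, room temperature | Detection: Rhodamine 110 fluorescence at Ex 480/Em 540 nm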
# PAD4 FP inh: inhibitors of human PAD4 | Q9UM07 | recombinant PAD4, RCA probe fluorescence polarization | inhibition, % at 6.36 µM | 330,000 compounds, 0.41% hits | AID 485272;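 active means percent inhibition above a cutoff equal to the mean of all tested compounds plus 3 SD, cut at about 15% in these data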;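 further: 0% = PAD4 with RCA probe and DMSO and 100% = probe without PAD4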
# PRMT1 inh: blocks human protein arginine methyltransferase 1. 370,000 compounds, 1.3% hits. Q99873. recombinant PRMT1, activity-based probe fluorescence polarization. inhibition, % at 2.79 µM;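 active means inhibition above about 21% made by adding two undisclosed values, limit read from the data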
# TDP2 inh: TDP2 (human) inhibition, absorbance primary screen; O95551; recombinant TDP2, T5PNP hydrolysis, p-nitrophenol absorbance 415 nm; inhibition, % at 12.8 µM; 370,000 compounds, 0.34% hits;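 active means inhibition above the mean of all tested compounds plus 3 SD, set per campaign, cut at about 25% in these data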;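 further: 0% = DMSO with enzyme and 100% = buffer with substrate but no TDP2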
# Target sequence (O95551 whole entry, looked up): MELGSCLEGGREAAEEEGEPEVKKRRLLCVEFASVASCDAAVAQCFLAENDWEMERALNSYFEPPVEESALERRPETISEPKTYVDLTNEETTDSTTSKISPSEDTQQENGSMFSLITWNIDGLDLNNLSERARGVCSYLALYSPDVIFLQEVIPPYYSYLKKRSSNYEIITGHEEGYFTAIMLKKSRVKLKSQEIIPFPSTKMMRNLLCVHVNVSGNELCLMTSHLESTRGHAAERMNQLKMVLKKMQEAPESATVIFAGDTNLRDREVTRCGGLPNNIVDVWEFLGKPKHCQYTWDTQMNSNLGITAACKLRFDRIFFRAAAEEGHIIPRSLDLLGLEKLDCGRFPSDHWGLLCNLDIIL
#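 Evaluation: % inhibition relative to enzyme-containing and enzyme-free wells. Material: recombinant human TDP2. Benchmarks: enzyme-free and DMSO wells. Timing: enzyme reaction with compound for 2 h at 37 °C. Compound dosing: 12.8 µM only. Measured by: p-Nitrophenol epi absorbance. Reagent: T5PNP substrate at 5 mM, a TopII-DNA adduct mimic. Replication: single well per compound.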
# GSTO1 counter: blocks human GSTO1 in RBBP9 counter-screen | P78417 | recombinant GSTO1, activity-based probe fluorescence polarization | inhibition, % at 5.96 µM | 300,000 compounds, 1.1% hits | AID 1974;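 active means inhibition above the campaign mean inhibition plus 3 SD, cut at about 35% in these data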;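 further: 0% = GSTO1-1 with DMSO and 100% = wells lacking GSTO1-1 enzyme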
# TDP2 confirm: confirmation of human TDP2 inhibitors | shares compounds with TDP2 inh | recombinant human TDP2, absorbance read-out | inhibition, % at 12.8 µM | 1,100 compounds, 22% hits; in the data active means inhibition above about 25%;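 further: 0% = vehicle with enzyme and 100% = no enzyme buffer only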
# The depositor's hits bear a star; / = no result shown. Most compounds without a hit are left out; they make up all but 2.6% or so of the library.
SMILES,Apaf1 inhib,PAD4 FP inh,PRMT1 inh,TDP2 inh,GSTO1 counter,TDP2 confirm
Cc1occc1-c1nnc(SCC(=O)N2CCN(c3ncccn3)CC2)n1-c1ccccc1,/,/,-0.6,-5.7,/,/
CCN(c1ccc(NC(=O)COC(=O)C2CCN(c3ccc(C(F)(F)F)cn3)CC2)cc1)C(C)C,/,/,2.4,-11.2,/,/
O=C(Nc1ccc(F)cc1)OC1CC2CC1[C@H]1CCCCN1C2 (some centres undefined),/,/,0.7,1.9,/,/
O=C(Nc1ccc(S(=O)(=O)Nc2ncccn2)cc1)c1ccccc1Br,3.3,-2.5,2.8,26.2*,1.9,-7.7
Cc1c(C(c2cc(O)ccc2Cl)c2c(C)n(C)n(-c3ccccc3)c2=O)c(=O)n(-c2ccccc2)n1C,/,-2.9,5.0,28.8*,9.8,11.7
COc1cccc(NC(=O)N2CCCC2C(=O)NC23CC4CC(CC(C4)C2)C3)c1 (centres undefined),3.4,0.5,7.4,32.9*,-1.9,6.7
Nc1ccccc1C(=O)/C=C/c1ccc2c(c1)OCO2,13.0,-0.6,4.0,-3.9,2.1,/
OCC(CCc1c[nH]c2ccccc12)c1c[nH]c2ccccc12 (centres undefined),/,/,15.2,-10.4,/,/
COc1cccc(-c2sc3ccc(OC)cc3c2-c2ccc(C(N)=O)cc2)c1,17.7,-2.7,-2.4,-2.4,/,/
COCC(=O)Nc1ccc2c(c1)[C@H]1C[C@@H](CC(=O)NCC3CC3)O[C@H](CO)[C@H]1O2,/,/,-0.7,12.1,/,/
COC(=O)[C@]12C[C@H](CC(=O)NCCCCc3ccccc3)C(=O)N(Cc3ccco3)C1=C[C@H](C(C)C)O[C@@H]2C1CC1,/,/,0.8,-9.3,/,/
COC(=O)[C@]12C[C@H](CC(=O)NCc3cccs3)C(=O)N(CCC3=CCCCC3)C1=C[C@H](C(C)(C)C)O[C@@H]2C,/,/,2.6,6.4,/,/
CCOC(=O)[C@]12CCCC3=C1N(CCC3)C(=O)[C@@H](CC(=O)NCCc1ccccc1OC)C2,/,/,-2.1,9.1,/,/
C[C@H]1COc2cc(Br)ccc2S(=O)(=O)N1Cc1cn(Cc2ccc(Cl)cc2)nn1,/,/,-5.3,-4.5,/,/
CCC(CC)C(=O)NCc1ccc2c(c1)cc(C)n2C,-4.4,-4.9,5.8,7.3,-2.1,/
COc1ccc(S[C@]2(C(=O)N3CCN(c4ncccn4)CC3)CC(=O)N(C(=O)/C=C/c3ccccc3)[C@@H]2c2ccc(OC)cc2)cc1,/,/,4.3,-12.9,/,/
COc1ccc(CC(=O)OCC(=O)Nc2ncc(Cl)c(C)c2Cl)cc1,5.2,/,2.2,9.0,/,/
O=C(O)c1ccc(C#Cc2cccc(F)c2)cn1,/,/,1.1,6.2,/,/
c1cncc(CSc2nnc3ccc(-c4ccco4)nn23)c1,-15.9,0.3,-3.8,27.6*,-3.1,-4.9
COc1ccc(Nc2nc3ccccc3n3cnnc23)cc1Cl,7.0,-2.2,-2.9,25.8*,-3.7,-4.0
COC1(NC(=O)c2ccccc2)C(C)=CC(=O)C=C1C,1.2,-5.0,8.3,-9.3,3.1,/
O=C1/C(=C\c2ccc(O)c(O)c2)C(c2ccccc2)=NN1c1ccccc1,/,/,9.0,25.9*,/,6.4
CC(=O)Nc1ccc(-c2ccnc3c2CC(C(=O)Nc2cccc(C(F)(F)F)c2)O3)cc1 (centres undefined),/,/,3.3,-8.0,/,/
CC(C)(C)Nc1nc(N2CCCC2)nc(N2CCCC2)n1,5.5,2.8,-0.8,-13.4,8.4,/
COc1ccccc1CN1CCN(Cc2ccco2)CC1,7.3,6.0,4.7,28.3*,-1.3,5.0
SMILES,Apaf1 inhib,PAD4 FP inh,PRMT1 inh,TDP2 inh,GSTO1 counter,TDP2 confirm
Cc1nn(-c2ccccc2)c(N)c1C1(O)C(=O)Nc2ccc([N+](=O)[O-])cc21 (centres undefined),3.7,-2.3,2.3,32.8*,7.0,-3.9
NC(=O)C1CCCN(C(=O)CCCNC(=O)c2ccc(Cl)cc2)C1 (centres undefined),4.4,-4.6,-0.8,30.5*,10.9,6.7
O=C(NCCCN1CCOCC1)c1ccc2c(c1)N(Cc1ccc(Cl)cc1)C(=O)c1ccccc1S2=O (centres undefined),14.2,-1.7,-1.8,52.7*,4.5,0.1
O=C(CNC(=O)c1ccc([N+](=O)[O-])cc1)N/N=C/c1c[nH]c2ccccc12,1.2,-0.1,-2.6,26.6*,4.1,2.6
CCOc1cccc(OCCCCn2cnc3ccccc3c2=O)c1,-9.0,1.8,2.0,24.5*,-3.7,0.1
C=CCOc1cccc(C2C(C(=O)c3ccco3)=C(O)C(=O)N2CCN2CCOCC2)c1 (centres undefined),-5.1,-3.0,6.8,41.1*,1.6,-7.0

# Bioassay records from PubChem.
